Assay results from different studies.
Protocols differ between the studies behind these lines. pIC50: −log10 of the molar value.

With `CC[C@H](C)[C@H](NC(=O)[C@H](CCCCN)NC(=O)[C@H](CCCCN)NC(=O)[C@H](CCCCN)NC(=O)[C@H](CC(C)C)NC(=O)[C@H](CCCNC(=N)N)NC(=O)[C@H](CCCCN)NC(=O)[C@@H](N)CC(C)C)C(=O)N[C@@H](CCCCN)C(=O)N[C@@H](CCCCN)C(=O)N[C@@H](CC(C)C)C(=O)N[C@@H](CC(C)C)C(=O)N[C@@H](CCCCN)C(N)=O` the pIC50 was 3.79 (A549; cell growth or viability, MTT; 24 h).
For `c1ccc(Oc2ccc(Nc3c4c(nc5ccccc35)CCC4)cc2)cc1`, the inhibition was 96% (Leishmania donovani; parasite growth; 40 µM, intracellular, amastigote).
With `N#C[Se]Cc1cc(=O)oc2cc(O)ccc12` the GI50 was 28 µM (A549; cell growth or viability, SRB).
With `O=C(Nc1ccc(Cl)cc1)Nc1cccc(-c2cn(Cc3ccc(Br)cc3)nn2)c1` the viability was 123% (A549; cell growth or viability, CCK-8; 50 µM, 72 h).
The pIC50 of `O=c1cc(CSc2ccc(N=Cc3ccccc3C(F)(F)F)cc2)occ1O` is reported as 4.40 (ABTS scavenging, absorbance).
With `CC[C@H](C)[C@H](NC(=O)[C@H](CCCNC(=N)N)NC(=O)[C@H](CC(C)C)NC(=O)[C@@H](N)CCCNC(=N)N)C(=O)N[C@@H](CCC(N)=O)C(=O)N[C@@H](CCCNC(=N)N)C(=O)N[C@@H](CCCNC(=N)N)C(=O)N[C@@H](CCCNC(=N)N)C(=O)N[C@@H](Cc1ccccc1)C(=O)N[C@@H](CCCNC(=N)N)C(=O)N[C@@H](CCCCN)C(=O)N[C@@H](CCCCN)C(=O)NCC(N)=O` the pIC50 was less than 3.30 (A549; cell growth or viability, MTT; 24 h).
`Cc1c(Cl)c(=O)oc2cc(OCCCC[Se]C#N)ccc12` has a GI50 of 12 µM (A549; cell growth or viability, SRB).
`O=c1cc(CSc2ccc(N=Cc3ccccc3)cc2)occ1O` has a pIC50 of 7.40 (ABTS scavenging, absorbance).
For `CC(C)C[C@H](NC(=O)[C@H](CCCCN)NC(=O)[C@H](CC(C)C)NC(=O)[C@H](Cc1ccccc1)NC(=O)[C@H](CC(C)C)NC(=O)[C@H](CCCCN)NC(=O)[C@H](CCCCN)NC(=O)[C@H](CC(C)C)NC(=O)[C@H](CC(C)C)NC(=O)[C@H](CCCCN)NC(=O)[C@@H](N)CCCNC(=N)N)C(=O)N[C@@H](CCCCN)C(=O)N[C@@H](CCCCN)C(N)=O`, the pIC50 was 3.79 (A549; cell growth or viability, MTT; 24 h).
For `O=c1cc(CSc2ccc(N=Cc3ccccc3F)cc2)occ1O`, the pIC50 was 7.52 (ABTS scavenging, absorbance).
For `N.N.[Cl][Pt][Cl]`, the inhibition was 100% (WSU-NHL; cell growth or viability, ATP luminescence; 10 µM, 72 h).
`CCOc1ccc(Nc2c3c(nc4ccccc24)CCC3)cc1` gave an inhibition of 81% (Leishmania donovani; parasite growth; 33.33 µM, promastigote).
With `COc1ccccc1C=Nc1ccc(SCc2cc(=O)c(O)co2)cc1` the pIC50 was 4.67 (ABTS scavenging, absorbance).
